# Screening results as filed in PubChem.
# Sampled rows, rich in hits. Any-hit rate of the full collection: about 4.6%.
# PolyA inh: blocks polyadenylation in yeast reporter cells | activity score, % at 12 µM | AID 1875 | S. cerevisiae SKY197-pL101 polyadenylation reporter, beta-gal luminescence; efflux-impaired pdr1/pdr3 knockout yeast; score 100 = 6 SD above DMSO | hit rate 0.02% among 300,000;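 active means lowest replicate activity score at least 50, where 100 means six control SD above control mean; inconclusive means lowest score under 50 but half or more replicates reach 50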;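 further: yeast exposed to compound for 9 h at 30 °C; higher score means more reporter readthrough which indicates perturbed polyadenylation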
# NALP1 inh: NALP1 inhibition. S. cerevisiae NALP1/ASC/caspase-1 growth, X-gal OD620, 72 h. inhibition, % at 10 µM. hit rate 0.61% among 280,000. AID 2071; in the data active means inhibition mostly above about 24%, no sharp cut-off; inactive means mostly below about 32%
# ALR inh: human ALR oxidase inhibition via reduced H2O2; P55789; hit rate 3.8% among 290,000; inhibition, % (concentration not given with the values); purified ALR, DTT oxidation, H2O2 HRP-luminol luminescence;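 active means mean replicate inhibition above about 79%, with every replicate also reaching it, limit read from the data; inconclusive means only one of the two criteria met; inactive means mean below limit and not every replicate reaching it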
# Target sequence (P55789 whole entry, looked up): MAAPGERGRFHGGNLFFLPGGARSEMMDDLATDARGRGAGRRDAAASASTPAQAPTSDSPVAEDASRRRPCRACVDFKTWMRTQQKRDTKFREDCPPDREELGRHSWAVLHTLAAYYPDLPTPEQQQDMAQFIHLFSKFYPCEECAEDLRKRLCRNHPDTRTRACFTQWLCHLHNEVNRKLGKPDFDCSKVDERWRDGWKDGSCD
# NALP3 yeast inh: inhibitors of NALP3 inflammasome in yeast; hit rate 0.39% among 330,000; inhibition, % at 10 µM; Yeast reconstituted NLRP3/ASC/caspase-1, beta-gal luminescence, 24 h;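 active means inhibition of 50% or more; inactive means inhibition below 50%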;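 further: plate controls were induced DMSO wells for no effect and uninduced yeast grown without galactose for full effect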
# Arrestin-AP2 inh: blocks beta-arrestin peptide binding to AP2 adaptin; inhibition, % at 10 µM; hit rate 0.31% among 340,000; FITC-arrestin peptide / GST-AP2 beads, flow cytometry; AP2 beta2 appendage carries R879A mutation;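 active means inhibition above a set limit, near 3 SD of compounds lacking own fluorescence, cut at about 54% in these data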;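 further: plate controls were DMSO wells for no effect and 5 µM unlabelled arrestin peptide for full effect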
#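 System: GST-AP2 R879A bound to glutathione beads, E. coli-expressed. Also added: 50 nM FITC-arrestin peptide. Schedule: compound with beads 12 min RT, then probe 1 h RT. Signal: bead flow cytometry, FITC channel. Read-out basis: percent response.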
# DSG3 Ab inh: human desmoglein-3 autoantibody binding inhibition; binding (percent of control), % at 10 µM; AID 588358; hit rate 0.48% among 310,000; DSG3-coupled beads, scFv-anti-DSG3-GFP binding, flow cytometry; hits give low values; P32926;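 active means binding more than 3 SD below its plate's average and above zero; inconclusive means below that plate limit but binding exactly zero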;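 further: hits lower antibody fragment binding to DSG3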
# * marks the source's active call; other numbers are inactive results; u = inconclusive; x = no result given.
SMILES,PolyA inh,NALP1 inh,ALR inh,NALP3 yeast inh,Arrestin-AP2 inh,DSG3 Ab inh
O=c1c2ccccc2sc2nc(CCl)nn12,x,x,x,x,-11,99
Cc1ccc(-c2nc3cnccn3c2Nc2c(C)cccc2C)o1,-7,87,98*,17,-2,103
Nc1nn(-c2ccccc2)c(N)c1N=Nc1ccc2c(c1)OCO2,-29,24,95*,31,35,98
COc1ccc(-n2c(SCC(=O)Nc3ccc(Br)cc3)nc(O)cc2=O)cc1,-10,x,99*,8,-4,x
CCCCc1c(O)nc(SCC(=O)Nc2ccc(C)cc2)n(-c2ccc(OC)cc2)c1=O,6,-7,99*,-1,6,x
CN(C)CCCNc1ncnc2sc(-c3ccccc3)cc12,0,x,x,11,-15,94
COc1ccc(CN2C(=O)c3cccnc3C2=O)cc1S(=O)(=O)N1CC(C)Oc2ccccc21 (stereo unspecified),-11,-19,1,-3,23,98
c1nc(SSc2ncnc3nc[nH]c23)c2[nH]cnc2n1,x,x,x,x,-14,66*
O=c1[nH]n2c(=O)c3c([nH]c2c1N=Nc1cccc(Cl)c1)CCC3,-14,24,35,x,10,110
CCc1ccc(-c2nc(CS(=O)CC(=O)NCCc3ccccc3)c(C)o2)cc1 (stereo unspecified),42,-3,99*,0,-9,99
C(=N\c1ncnc2sccc12)/NOCc1ccccc1,95*,32,-21,6,-10,97
c1ccc(-c2nnc(CN3CCN(c4ccccc4)CC3)o2)cc1,23,6,98*,-12,-3,110
CC(=O)Nc1ccc(S(=O)(=O)NCC2CCC(C(=O)NCc3ccccc3)CC2)cc1 (stereo unspecified),1,1,51,25,-8,97
COc1cc(/C=C2\SC(=Nc3ccccc3OC)NC2=O)ccc1O,-3,1,99*,9,10,101
CCCOP(=O)(c1ccc(N(C)C)cc1)C(Nc1ccccc1)c1ccc(C)cc1 (stereo unspecified),59*,2,13,10,1,x
COc1ccc(N2CCN(S(=O)(=O)c3c(C)nc4sccn4c3=O)CC2)cc1,-4,1,84*,12,10,94
CC(C)(C)c1nc(SCC(=O)NNC(=O)c2ccccc2)c2ccccc2n1,8,5,0,13,6,105
O=C(c1cnn(C(=O)CN2CCCC2=O)c1)c1ccccc1O,x,x,75,-16,-12,101
COc1ccc(NC2CCCN(C(=O)c3cccc(C(F)(F)F)c3)C2)cc1OC (stereo unspecified),-13,23,u,17,13,100
O=C(Nc1ccc2oc(-c3ccccc3)nc2c1)C1CCCO1 (stereo unspecified),15,31,18,22,37,x
Cc1ccc(NC2CCCN(C(=O)c3cccnc3)C2)cc1C (stereo unspecified),6,8,93*,12,7,114
CN(C)C(CNC(=O)c1cccc(C(F)(F)F)c1)c1ccco1 (stereo unspecified),-6,4,x,4,20,x
C=CCn1c(NC(=O)CC)c(C(=O)OCC)sc1=S,26,11,3,21,-1,93
O=C(c1cccc(F)c1)N1CCN=C1SCc1cccnc1,-20,-15,100*,11,-2,102
Cc1ccc(S(=O)(=O)N2CCN(S(=O)(=O)N3CCCCC3)CC2)c(C)c1,5,28,100*,14,-3,107
SMILES,PolyA inh,NALP1 inh,ALR inh,NALP3 yeast inh,Arrestin-AP2 inh,DSG3 Ab inh
COc1ccc(NC2CCCN(C(=O)c3cccs3)C2)cc1 (stereo unspecified),-7,15,99*,19,10,99
CCOC(=O)CC(=O)CSCC(=O)Nc1ccc(C)cc1,-1,16,100*,-4,14,x
Cn1c(NC(=O)COc2ccccc2)cc(=O)n(C)c1=O,-11,5,99*,-1,8,105
COc1cccc([C@@H]2Oc3ccc(OC)cc3C(=O)[C@H]2O)c1,5,36,0,22,20,96
Cc1occc1-c1nnc(SCC(=O)Nc2ccccn2)o1,1,-6,24,-5,42,123
O=C(CSC1=NS(=O)(=O)c2cc(Cl)ccc2N1)Nc1cccc(F)c1,u,x,98*,10,3,110
COc1cc(-c2nc(=S)[nH][nH]2)cc(OC)c1OC,18,-11,99*,-6,-3,85
CN(Cc1ccco1)C(=O)CCc1nc2sc3c(c2c(=O)[nH]1)CCCC3,17,5,9,10,52,106
